Columns and labels:
[1] = test system: Hepatitis C virus; assay: Antiviral activity against Hepatitis C virus genotype 1b infected in human HuH5.2 cells after 72 hrs by luciferase reporter gene assay; format: functional, cell-based, Hepacivirus hominis
Outline: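 Huh 5-2 cells with genotype 1b I389luc-ubi-neo/NS3-3'/5.1 subgenomic replicon, seeded 6 500 cells/well in DMEM/10% FCS without Geneticin, overnight 37 °C. Compound (DMSO stock diluted in medium) in 1:5 four-step or 1:2 eight-step series, 72 h. Cells PBS-washed, lysed 5 min, luciferase luminescence read, converted to % untreated control; EC50 from dose-response curve, mean of ≥2 independent experiments.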

[2] = Cytotoxicity against human HuH5.2 cells assessed as reduction in metabolic activity after 72 hrs by MTS assay; format: toxicity, cell-based, Huh-5-2; conditions: HuH5.2 cells
Outline: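 Run in parallel with the replicon assay: Huh 5-2 replicon cells, 6 500 cells/well, compound series for 72 h at 37 °C, 5% CO2. Medium then replaced with 5% MTS in phenol red-free medium for 1.5 h. Absorbance at 498 nm expressed as % untreated cells; CC50 from dose-response curve as 50% reduction in metabolic activity, mean of ≥2 experiments.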

[3] = Selectivity index, ratio of CC50 for human HuH5.2 cells to EC50 for hepatitis C virus genotype 1b infected in human HuH5.2 cells; format: toxicity, cell-based; conditions: HuH5.2 cells, read-out: Ratio CC50/EC50
Outline: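 Ratio of CC50 (MTS metabolic read-out, 72 h) to EC50 (replicon luciferase read-out, 72 h), both measured in parallel on Huh 5-2 genotype 1b replicon cells.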

[4] = Inhibition of Hepatitis C virus genotype 1b (con1) full length C-terminal His-tagged NS3 helicase expressed in Escherichia coli Rosette(DE3) assessed as inhibition of 5'-Cy5/3'-IAbRQ-labeled DNA unwinding activity by molecular beacon assay; parameters: species or system Hepatitis C virus (isolate Con1)
Outline: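 Molecular beacon unwinding assay: 25 mM MOPS pH 6.5, 1.25 mM MgCl2, 5% DMSO, 5 µg/ml BSA, 0.01% Tween20, 0.05 mM DTT, 5 nM fluorescent DNA substrate, 12.5 nM NS3h, 1 mM ATP.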

[5] = Hepatitis C virus, genotype 1b, Huh-5-2, 72 h

Row | SMILES | EC50 [1, 5] | EC90 [1, 5] | IC50 [4] | EC50 [1] | EC90 [1] | CC50 at 72 h [2] | selectivity ratio [3]
1 | NNc1ncnc2sc3c(c12)CCCC3 | 23.1 µM | 47.4 µM | – | – | – | 247 µM | 10.7
2 | CCOc1ccc2sc(NS(=O)(=O)c3ccc(OC)c(OC)c3)nc2c1 | > 127 µM | > 127 µM | – | – | – | > 127 µM | –
3 | COc1ccc(-c2c3c(nc4sc5c(O)nc(C)nc5c24)CCC3)cc1 | 21 µM | – | – | – | – | 128 µM | 6.1
4 | COc1ccc(-c2c(C#N)c(SCC(N)=O)nc3c2CCCC3)cc1 | 130 µM | > 142 µM | – | – | – | > 142 µM | > 1.1
5 | O=C(CCN1C(=O)c2cccc3cccc(c23)C1=O)N1CCN(Cc2ccc3c(c2)OCO3)CC1 | 32 µM | – | – | – | – | > 106 µM | > 3.3
6 | CC(=O)Nc1ccc(/C=C2\C=C(C(O)c3ccc(NC(C)=O)cc3)c3ccccc32)cc1 (stereo not given) | 21.5 µM | – | – | – | – | 48.8 µM | 2.3
7 | O=S(=O)(Nc1ccc(O)c(Sc2ncn[nH]2)c1)c1cccc2ccccc12 | 42.2 µM | – | – | – | – | > 126 µM | > 2.9
8 | O=C(Nc1ccc(S(=O)(=O)O)c2ccccc12)c1ccc(C(=O)Nc2ccc(S(=O)(=O)O)c3ccccc23)cc1 | > 86 µM | > 86 µM | – | – | – | > 86 µM | –
9 | COc1ccc(C(N)=O)cc1NS(=O)(=O)c1cccc2cccnc12 | > 140 µM | > 140 µM | – | – | – | > 140 µM | –
10 | CCc1ccc(S(=O)(=O)Nc2cc3c(C(=O)OC)c(C)oc3c3ccccc23)cc1 | 1.1 µM | – | – | – | – | 4.7 µM | 4.3
11 | C/C(=N\Nc1ncnc2sc3c(c12)CCCC3)c1ccco1 | 18.2 µM | – | – | – | – | 58.9 µM | 3.2
12 | c1cnc2c(Nc3ncnc4sc5c(c34)CCCC5)cccc2c1 | 186 µM | > 100 µM | – | – | – | > 301 µM | > 1.6
13 | C/C(=N\Nc1ncnc2sc3c(c12)CCCC3)c1ccc[nH]1 | 5.26 µM | 12.8 µM | – | – | – | 19.5 µM | 3.7
14 | C/C(=N\Nc1nc(C)nc2sc3c(c12)CCCC3)c1ccccc1O | 115 µM | > 94.6 µM | – | – | – | > 284 µM | > 2.5
15 | COC(=O)c1ccc(N2C(=O)CC(S/C(=N\c3ccccc3)NCc3ccc4c(c3)OCO4)C2=O)cc1 (stereo not given) | 12.8 µM | – | – | – | – | 62.6 µM | 4.9
16 | CCOc1cccc(C(=O)Nc2cc(C(=O)OC)ccc2N2CCN(CC)CC2)c1 | 38.9 µM | – | – | – | – | 61.7 µM | 1.6

Row | SMILES | EC50 [1, 5] | EC90 [1, 5] | IC50 [4] | EC50 [1] | EC90 [1] | CC50 at 72 h [2] | selectivity ratio [3]
17 | C/C(=N\Nc1ncnc2sc3c(c12)CCCC3)c1ccccc1 | 33.6 µM | > 310 µM | – | – | – | 53.4 µM | 1.6
18 | COc1ccc(OC)c(/C(C)=N/Nc2ncnc3sc4c(c23)CCCC4)c1 | 53.6 µM | – | – | – | – | 98.5 µM | 1.8
19 | CCOc1cc(C)c(S(=O)(=O)N2CCN(Cc3ccc4c(c3)OCO4)CC2)cc1C | 34.5 µM | – | – | – | – | > 116 µM | > 3.4
20 | CCOC(=O)c1cnc2c(ccc3ccccc32)c1Nc1ccc(C(=O)OC)cc1 | 10.9 µM | – | – | – | – | 56.2 µM | 5.2
21 | Cc1nc(NNC(=O)c2ccccn2)c2c3c(sc2n1)CCCC3 | 0.077 µM | 0.32 µM | – | – | – | > 2.95 µM | > 38.1
22 | C/C(=N\Nc1ncnc2sc3c(c12)CCCC3)c1cccnc1 | 79.4 µM | > 103 µM | – | – | – | > 309 µM | > 3.9
23 | C/C(=N\Nc1ncnc2sc3c(c12)CCCC3)c1ccccn1 | 1.1 µM | 3.48 µM | – | – | – | 7.59 µM | 6.9
24 | Cc1cc(O)cc(O)c1/C=N/NC(=O)COc1ccc2ccccc2c1 | 1.9 µM | – | – | – | – | 51.9 µM | 27.3
25 | COc1cccc(C2=Nn3c(CN4CCC(C)CC4)nnc3SC2)c1 | 130 µM | > 139 µM | – | – | – | > 139 µM | > 1.1
26 | C/C(=N\Nc1ncnc2sc3c(c12)CCCC3)c1cccs1 | 23 µM | – | – | – | – | 46 µM | 2
27 | O=C(/C=C(/C(=O)O)c1ccccc1)Nc1ccc(N2CCN(CCO)CC2)cc1 | 65 µM | – | – | – | – | > 126 µM | > 0.19
28 | O=C(N/N=C\c1cccnc1)c1cc(-c2ccc3c(c2)OCO3)n[nH]1 | > 149 µM | > 149 µM | – | – | – | > 149 µM | –
29 | CCOc1cc(C2C(C(=O)OC)=C(C)NC3=C2C(=O)CC(c2ccc(OC)c(OC)c2)C3)ccc1O (stereo not given) | 36 µM | – | – | – | – | > 101 µM | > 2.8
30 | C/C(=N/Nc1ncnc2sc3c(c12)CCC3)c1cnccn1 | 0.688 µM | < 0.839 µM | – | – | – | 1.12 µM | 1.6
31 | COc1cc2nc(CN3CCC(C(N)=O)CC3)[nH]c(=O)c2cc1OC | > 144 µM | > 144 µM | – | – | – | > 144 µM | –
32 | CCC[C@H](NC(=O)[C@@H]1[C@H]2CCC[C@H]2CN1C(=O)[C@@H](NC(=O)[C@@H](NC(=O)c1cnccn1)C1CCCCC1)C(C)(C)C)C(=O)C(=O)NC1CC1 [TELAPREVIR] | 0.8 µM | – | – | – | – | – | 58.8

Further lines, with some results ahead:

Row | EC50 [1, 5] | EC90 [1, 5] | IC50 [4] | EC50 [1] | EC90 [1] | SMILES | CC50 at 72 h [2] | selectivity ratio [3]
33 | 0.088 µM | 0.286 µM | > 1000 µM | – | – | Cc1c(Cl)sc2ncnc(NNC(=O)c3ccccn3)c12 | > 9.38 µM | > 106
34 | 403 µM | > 443 µM | – | – | – | C/C(=N\Nc1ncnc2sc3c(c12)CCCC3)c1cccc(O)c1 | > 443 µM | > 1.1
35 | 128 µM | > 307 µM | – | – | – | O=C(NNc1ncnc2sc3c(c12)CCCC3)c1cccnc1 | > 307 µM | > 2.4
36 | 1.1 µM | 3.25 µM | > 1000 µM | – | – | C/C(=N\Nc1ncnc2sc3ccccc3c12)c1nc2ccccc2[nH]1 | 19.1 µM | 17.4
37 | 31.1 µM | – | – | – | – | O=C(NNc1ncnc2sc3c(c12)CCCC3)c1cccs1 | 36.7 µM | 1.2
38 | 0.832 µM | 1.6 µM | – | – | – | O=C(NNc1ncnc2sc3ccccc3c12)c1ccccc1O | 108 µM | 130
39 | 12 µM | > 38.8 µM | – | – | – | O=C(NNc1ncnc2sccc12)c1ccccc1O | > 349 µM | > 27
40 | 17.8 µM | 17.6 µM | – | – | – | C/C(=N\Nc1ncnc2sc3c(c12)CCC3)c1cc(O)ccc1O | > 367 µM | > 20.6
41 | 199 µM | – | – | – | – | O=C(NNc1ncnc2sc3c(c12)CCCC3)c1ccco1 | 230 µM | 1.2
42 | 5.04 µM | 1.79 µM | – | – | – | C/C(=N/Nc1ncnc2sccc12)c1cnccn1 | 9.01 µM | 1.8
43 | 0.415 µM | 0.858 µM | – | – | – | C/C(=N\Nc1ncnc2sc3ccccc3c12)c1cnccn1 | 1.99 µM | 6.4
44 | 0.681 µM | 2.14 µM | > 1000 µM | – | – | O=C(NNc1ncnc2sc3ccccc3c12)c1cc(O)ccc1O | 46.5 µM | 68.3
45 | 0.384 µM | < 1.28 µM | – | – | – | C/C(=N/Nc1ncnc2sc(C)c(C)c12)c1ccccc1O | 93.6 µM | 244
46 | > 151 µM | > 151 µM | – | – | – | COc1ccc(/C(C)=N/NC(=O)c2cc(O)cc(O)c2)c(OC)c1 | > 151 µM | –
47 | 210 µM | > 220 µM | – | – | – | O=C(NNc1ncnc2sc3c(c12)CCCC3)c1cccc(O)c1 | > 294 µM | > 1.4
48 | 0.17 µM | – | – | – | – | C/C(=N/Nc1ncnc2sc(Cl)c(C)c12)c1ccccc1O | > 9.01 µM | > 56.1
49 | 0.0945 µM | < 0.256 µM | – | – | – | O=C(NNc1ncnc2sc3c(c12)CCC3)c1cnccn1 | 2.97 µM | 31.4
50 | > 295 µM | > 295 µM | – | – | – | C/C(=N\Nc1ncnc2sc3c(c12)CCCC3)c1ccc(O)cc1 | > 295 µM | –
51 | 9.41 µM | 55.1 µM | – | – | – | C/C(=N\Nc1ncnc2sc3c(c12)CCCC3)c1cc(Cl)ccc1Cl | > 256 µM | > 27.2
52 | 0.461 µM | 1.01 µM | – | – | – | O=C(NNc1ncnc2sc3ccccc3c12)c1ccccn1 | 1.54 µM | 3.3
53 | 2.75 µM | 9.4 µM | – | – | – | O=C(NNc1ncnc2sccc12)c1cc(O)ccc1O | > 165 µM | > 60
54 | 147 µM | – | – | – | – | O=C(NNc1ncnc2sc3c(c12)CCCC3)c1ccc[nH]1 | 160 µM | 1.1
55 | – | – | – | < 2.2 µM | 135 µM | C/C(=N\Nc1ncnc2sc3c(c12)CCCC3)c1cc(O)ccc1O (stereo in doubt; form 2) | > 282 µM | > 128
